ChEMBL document CHEMBL3817832, “Optimizing Ligand Efficiency of Selective Androgen Receptor Modulators (SARMs)” (ACS Med Chem Lett, 2016)
In brackets after ≈: the same amount, converted by molar mass.

Key:
[1] = biological target: T1, Androgen receptor (Homo sapiens, UniProt P10275); test: Modulation of human androgen receptor expressed in African green monkey CV1 cells after 24 hrs by luciferase reporter gene assay; format: cell-based, CV-1
T1 sequence (P10275 whole entry): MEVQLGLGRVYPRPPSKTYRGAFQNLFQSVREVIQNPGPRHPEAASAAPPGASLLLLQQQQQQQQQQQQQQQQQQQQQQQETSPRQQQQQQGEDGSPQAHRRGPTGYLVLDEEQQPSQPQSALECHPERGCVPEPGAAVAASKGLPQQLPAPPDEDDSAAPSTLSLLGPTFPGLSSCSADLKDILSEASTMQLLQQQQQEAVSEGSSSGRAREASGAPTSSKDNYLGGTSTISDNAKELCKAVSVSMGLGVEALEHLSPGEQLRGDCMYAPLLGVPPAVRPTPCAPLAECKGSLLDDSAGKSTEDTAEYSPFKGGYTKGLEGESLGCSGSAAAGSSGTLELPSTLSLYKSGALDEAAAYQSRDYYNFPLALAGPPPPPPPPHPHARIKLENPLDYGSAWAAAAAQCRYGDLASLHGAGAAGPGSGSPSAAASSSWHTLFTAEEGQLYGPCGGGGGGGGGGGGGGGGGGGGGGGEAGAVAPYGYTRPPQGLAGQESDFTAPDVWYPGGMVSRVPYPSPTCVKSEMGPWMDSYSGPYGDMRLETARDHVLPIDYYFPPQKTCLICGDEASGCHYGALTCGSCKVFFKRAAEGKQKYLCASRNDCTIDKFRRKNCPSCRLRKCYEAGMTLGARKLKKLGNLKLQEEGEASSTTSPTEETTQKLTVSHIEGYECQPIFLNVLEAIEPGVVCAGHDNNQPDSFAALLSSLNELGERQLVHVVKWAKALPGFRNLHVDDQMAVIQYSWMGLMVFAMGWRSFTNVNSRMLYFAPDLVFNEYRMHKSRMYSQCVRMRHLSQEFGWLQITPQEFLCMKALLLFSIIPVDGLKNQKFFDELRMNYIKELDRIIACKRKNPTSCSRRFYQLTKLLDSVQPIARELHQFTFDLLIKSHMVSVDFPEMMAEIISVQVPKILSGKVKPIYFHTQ
Summary of the method: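 Functional AR activity is read out by a luciferase reporter gene assay in mammalian cells transfected with the human AR gene. EC50 is derived from the response and reported as pEC50 (−log EC50).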

[2] = Half life in Wistar Han rat at 5 mg/kg, administered as single dose via oral gavage by LC-MS/MS analysis; format: ADME, organism-based; details: in vivo
[3] = Kinetic aqueous solubility of the compound in PBS at pH 7.4 after 1 hr by chemiluminescent nitrogen detection method; format: physicochemical; details: read-out: Kinetic_solubility
Summary of the method: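 High-throughput kinetic aqueous solubility at pH 7.4. The test compound is added from a DMSO stock, and dissolved compound is quantified by chemiluminescent nitrogen detection (CLND).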

[4] = Oral bioavailability in Wistar Han rat at 10 mg/kg, administered as single dose via oral gavage by LC-MS/MS analysis; format: ADME, organism-based; details: in vivo
[5] = […] in iv dosed Wistar Han rat administered as single dose by LC-MS/MS analysis; format: ADME, organism-based; details: in vivo

| Structure (SMILES) | EC50 [1] [nM] | other results |
| --- | --- | --- |
| N#Cc1ccc(C(O)(C2CCCC2)C(F)(F)F)cc1Cl (stereo not drawn) | 3.16 | – |
| Cc1c(C(O)(C#CC(C)(C)C)C(F)(F)F)ccc(C#N)c1Cl (stereo not drawn) | 79.4 | – |
| C/C=C(\C)C(O)(c1ccc(C#N)c(C(F)(F)F)c1)C(F)(F)F (stereo not drawn) | 39.8 | – |
| Cc1c(C#N)ccc(C(C)(O)C(F)(F)F)c1C (stereo not drawn) | 2510 | – |
| Cc1c(C(O)(C#CC2CC2)C(F)(F)F)ccc(C#N)c1Cl (stereo not drawn) | 15.8 | – |
| C=C(C)C(O)(c1ccc(C#N)c(C(F)(F)F)c1)C(F)(F)F (stereo not drawn) | 31.6 | – |
| Cc1c(C(O)(C(C)C)C(F)(F)F)ccc(C#N)c1Cl (stereo not drawn) | 0.794 | – |
| N#Cc1ccc(C(O)(c2cocn2)C(F)(F)F)cc1C(F)(F)F (stereo not drawn) | 1.26 | half-life [2]: 8 h; solubility kinetic at 1 h [3]: > 700 µM; bioavailability [4]: 83% |
| Cc1c(C(O)(c2cocn2)C(F)(F)F)ccc(C#N)c1C(F)(F)F (stereo not drawn) | 0.501 | half-life [2]: 5.5 h; solubility kinetic at 1 h [3]: > 400 µM; bioavailability [4]: 100% |
| Cc1c(C(O)(C(C)(C)C)C(F)(F)F)ccc(C#N)c1Cl (stereo not drawn) | 79.4 | – |
| CC(C)C(O)(c1ccc(C#N)c(Cl)c1Cl)C(F)(F)F (stereo not drawn) | 0.794 | – |
| CC(O)(c1ccc(C#N)c(Cl)c1Cl)C(F)(F)F (stereo not drawn) | 63.1 | – |
| N#Cc1ccc(C(O)(c2ccc(Cl)o2)C(F)(F)F)cc1C(F)(F)F (stereo not drawn) | 2.51 | – |
| C=CC(O)(c1ccc(C#N)c(C(F)(F)F)c1)C(F)(F)F (stereo not drawn) | 12.6 | – |
| Cc1c(C(O)(c2nccs2)C(F)(F)F)ccc(C#N)c1C(F)(F)F (stereo not drawn) | 10.5 | – |
| Cc1c(C(O)(C2CC2)C(F)(F)F)ccc(C#N)c1Cl (stereo not drawn) | 0.2 | – |
| Cc1c(C(O)(C(F)(F)F)C(F)(F)F)ccc(C#N)c1C(F)(F)F | 1.58 | – |
| CC(C)CC(O)(c1ccc(C#N)c(Cl)c1Cl)C(F)(F)F (stereo not drawn) | 3.16 | – |
| Cc1c(C(C)(C)C(O)C(F)(F)F)ccc(C#N)c1C(F)(F)F (stereo not drawn) | 15.8 | – |
| N#Cc1ccc(C(O)(C2CC2)C(F)(F)F)cc1Cl (stereo not drawn) | 0.398 | half-life [2]: 18 h; clearance [5]: 12 mL/min/kg; solubility kinetic at 1 h [3]: > 400 µM; bioavailability [4]: 80% |
| N#Cc1ccc(C(O)(C2CC2)C(F)(F)F)c(Cl)c1Cl (stereo not drawn) | 0.2 | – |
| CC(C)C(O)(c1ccc(C#N)c(Cl)c1)C(F)(F)F (stereo not drawn) | 3.98 | – |
| N#Cc1ccc(C(O)(c2ccco2)C(F)(F)F)cc1C(F)(F)F (stereo not drawn) | 1.26 | – |
| N#Cc1ccc(C(O)(CO)C(F)(F)F)cc1C(F)(F)F (stereo not drawn) | 10000 | – |
| Cc1c(C(O)(CC(C)(C)C)C(F)(F)F)ccc(C#N)c1Cl (stereo not drawn) | 3.98 | – |
| Cc1c(C(O)(C2CC2)C(F)(F)F)ccc(C#N)c1C(F)(F)F (stereo not drawn) | 0.0316 | half-life [2]: 10 h; solubility kinetic at 1 h [3]: 245 µM (≈ 79.2 µg/mL); bioavailability [4]: 37% |

| Structure (SMILES) | EC50 [1] [nM] | other results |
| --- | --- | --- |
| N#Cc1ccc(C(O)(C(F)(F)F)C(F)(F)F)cc1C(F)(F)F | 15.8 | – |
| Cc1c(C#N)ccc(C(O)(CC(C)(C)C)C(F)(F)F)c1C (stereo not drawn) | 20 | – |
| CCC(O)(c1ccc(C#N)c(C(F)(F)F)c1)C(F)(F)F (stereo not drawn) | 3.98 | half-life [2]: 83 h; bioavailability [4]: 70% |
| CC(C)C(O)(c1ccc(C#N)c(C(F)(F)F)c1)C(F)(F)F (stereo not drawn) | 7.94 | – |
| Cc1c(C#N)ccc(C(O)(C2CC2)C(F)(F)F)c1C (stereo not drawn) | 1.58 | – |
| Cc1c(C(O)(c2ccc(Cl)s2)C(F)(F)F)ccc(C#N)c1C(F)(F)F (stereo not drawn) | 5.62 | – |
| CC(C)(C)CC(O)(c1ccc(C#N)c(Cl)c1Cl)C(F)(F)F (stereo not drawn) | 3.16 | – |
| N#Cc1ccc(C(O)(c2cscn2)C(F)(F)F)cc1C(F)(F)F (stereo not drawn) | 2 | – |
| Cc1c(C(O)(C(F)(F)F)C(F)(F)F)ccc(C#N)c1Cl | 20 | – |
| CCC(O)(c1ccc(C#N)c(Cl)c1Cl)C(F)(F)F (stereo not drawn) | 2.51 | – |
| Cc1c(C(C)(O)C(F)(F)F)ccc(C#N)c1C(F)(F)F (stereo not drawn) | 3.98 | – |
| N#Cc1ccc(C(O)(C2CC2)C(F)(F)F)cc1C(F)(F)F (stereo not drawn) | 0.158 | half-life [2]: 20 h; bioavailability [4]: 86% |
| Cc1c(C(O)(c2ccco2)C(F)(F)F)ccc(C#N)c1C(F)(F)F (stereo not drawn) | 0.251 | – |
| CCC(O)(c1ccc(C#N)c(Cl)c1C)C(F)(F)F (stereo not drawn) | 2 | – |
| N#Cc1ccc(C(O)(C2CCC2)C(F)(F)F)cc1Cl (stereo not drawn) | 1.58 | – |
| N#Cc1ccc(C(O)(c2ccc(Cl)s2)C(F)(F)F)cc1C(F)(F)F (stereo not drawn) | 20 | – |
| Cc1c(C(O)(C(C)C)C(F)(F)F)ccc(C#N)c1C(F)(F)F (stereo not drawn) | 0.251 | – |
| N#Cc1ccc(C(O)(c2nccs2)C(F)(F)F)cc1C(F)(F)F (stereo not drawn) | 2 | – |
| N#Cc1ccc(C(O)(C2CCC2)C(F)(F)F)cc1C(F)(F)F (stereo not drawn) | 1.58 | – |
| Cc1c(C#N)ccc(C(O)(C(C)C)C(F)(F)F)c1C (stereo not drawn) | 12.6 | – |
| Cc1c(C(O)(c2ccc(Cl)o2)C(F)(F)F)ccc(C#N)c1C(F)(F)F (stereo not drawn) | 2.88 | – |
| Cc1c(C(O)(c2cscn2)C(F)(F)F)ccc(C#N)c1C(F)(F)F (stereo not drawn) | 5.89 | – |
| CC(C)(C)C(O)(c1ccc(C#N)c(Cl)c1)C(F)(F)F (stereo not drawn) | 158 | – |
| N#Cc1ccc(C(O)(C2CCC2)C(F)(F)F)c(Cl)c1Cl (stereo not drawn) | 0.631 | – |
| Cc1c(C(O)(C2CCC2)C(F)(F)F)ccc(C#N)c1C(F)(F)F (stereo not drawn) | 0.2 | – |
